# Measurements taken from ChEMBL document CHEMBL5058577, “EUbOPEN Chemogenomics Library 2 (Multiplex)” (2022).
# System: Fibroblast
# Assay: Multiplex assay against human fibroblast
# Assay type: toxicity, cell-based
# In short: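 Values for tubulin, mitochondrial-mass and membrane-permeability phenotypes are per cents of cells with healthy nuclei. These cells were identified by CellPathfinder machine-learning gating of live cells that had been stained at seeding with Hoechst33342, BioTracker Green Microtubule Cytoskeleton Dye, MitoTracker Red and Annexin V Alexa Fluor 680 and imaged on a CQ1 microscope at 37°C and 5% CO2 after compound addition. The gating first set Hoechst high-intensity objects apart from normal cells, then split normal cells into healthy, pyknosed or fragmented nuclei, and pyknosed cells into mitotic or apoptotic.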
# [1] = 12 h, 1 µM, compound concentration 1 uM, replicate 1
# [2] = 12 h, 1 µM, compound concentration 1 uM, replicate 2
# [3] = 12 h, 10 µM, compound concentration 10 uM, replicate 1
# [4] = 12 h, 10 µM, compound concentration 10 uM, replicate 2
# [5] = 24 h, 1 µM, compound concentration 1 uM, replicate 1
# [6] = 24 h, 1 µM, compound concentration 1 uM, replicate 2
# [7] = 24 h, 10 µM, compound concentration 10 uM, replicate 1
# [8] = 24 h, 10 µM, compound concentration 10 uM, replicate 2
# [9] = 48 h, 1 µM, compound concentration 1 uM, replicate 1
# [10] = 48 h, 1 µM, compound concentration 1 uM, replicate 2
# [11] = 48 h, 10 µM, compound concentration 10 uM, replicate 1
# [12] = 48 h, 10 µM, compound concentration 10 uM, replicate 2
smiles,measurement,setting,value
COc1c(Nc2ccc(S(C)(=O)=O)nc2C)ncnc1OC1CCN(C(=O)OC(C)C)CC1 [ADP-597],Population Apoptotic (%),[1],57%
same,Population Fragmented Nuclei (%),[1],14%
same,Population Healthy Nuclei (%),[1],71%
same,Population Hoechst High Intensity Objects (%),[1],3%
same,Population Membrane Permeable-Phenotype (%),[1],0%
same,Population Mitochondria Different-Phenotype (%),[1],10%
same,Population Mitotic Cells (%),[1],42%
same,Population Normal (%),[1],96%
same,Population Pyknosed Nuclei (%),[1],14%
same,Population Tubulin-Different-Phenotype (%),[1],34%
same,Total Cell Count,[1],133
same,Population Apoptotic (%),[2],42%
same,Population Fragmented Nuclei (%),[2],27%
same,Population Healthy Nuclei (%),[2],40%
same,Population Hoechst High Intensity Objects (%),[2],4%
same,Population Membrane Permeable-Phenotype (%),[2],2%
same,Population Mitochondria Different-Phenotype (%),[2],7%
same,Population Mitotic Cells (%),[2],57%
same,Population Normal (%),[2],95%
same,Population Pyknosed Nuclei (%),[2],33%
same,Population Tubulin-Different-Phenotype (%),[2],27%
same,Total Cell Count,[2],105
same,Population Apoptotic (%),[3],44%
same,Population Fragmented Nuclei (%),[3],21%
same,Population Healthy Nuclei (%),[3],58%
same,Population Hoechst High Intensity Objects (%),[3],2%
same,Population Membrane Permeable-Phenotype (%),[3],0%
same,Population Mitochondria Different-Phenotype (%),[3],15%
same,Population Mitotic Cells (%),[3],56%
same,Population Normal (%),[3],97%
same,Population Pyknosed Nuclei (%),[3],20%
same,Population Tubulin-Different-Phenotype (%),[3],54%
same,Total Cell Count,[3],127
same,Population Apoptotic (%),[4],39%
same,Population Fragmented Nuclei (%),[4],43%
same,Population Healthy Nuclei (%),[4],27%
same,Population Membrane Permeable-Phenotype (%),[4],11%
same,Population Mitochondria Different-Phenotype (%),[4],14%
same,Population Mitotic Cells (%),[4],60%
same,Population Normal (%),[4],98%
same,Population Pyknosed Nuclei (%),[4],28%
same,Population Tubulin-Different-Phenotype (%),[4],77%
same,Total Cell Count,[4],100
same,Population Apoptotic (%),[5],47%
same,Population Fragmented Nuclei (%),[5],17%
same,Population Healthy Nuclei (%),[5],67%
same,Population Hoechst High Intensity Objects (%),[5],4%
same,Population Membrane Permeable-Phenotype (%),[5],0%
same,Population Mitochondria Different-Phenotype (%),[5],1%
same,Population Mitotic Cells (%),[5],52%
same,Population Normal (%),[5],95%
same,Population Pyknosed Nuclei (%),[5],15%
same,Population Tubulin-Different-Phenotype (%),[5],27%
same,Total Cell Count,[5],146
same,Population Apoptotic (%),[6],37%
same,Population Fragmented Nuclei (%),[6],25%
same,Population Healthy Nuclei (%),[6],50%
same,Population Hoechst High Intensity Objects (%),[6],10%
same,Population Membrane Permeable-Phenotype (%),[6],10%
same,Population Mitochondria Different-Phenotype (%),[6],2%
same,Population Mitotic Cells (%),[6],62%
same,Population Normal (%),[6],89%
same,Population Pyknosed Nuclei (%),[6],24%
same,Population Tubulin-Different-Phenotype (%),[6],48%
same,Total Cell Count,[6],109
same,Population Apoptotic (%),[7],52%
same,Population Fragmented Nuclei (%),[7],20%
same,Population Healthy Nuclei (%),[7],60%
same,Population Hoechst High Intensity Objects (%),[7],5%
same,Population Membrane Permeable-Phenotype (%),[7],0%
same,Population Mitochondria Different-Phenotype (%),[7],5%
same,Population Mitotic Cells (%),[7],47%
same,Population Normal (%),[7],94%
same,Population Pyknosed Nuclei (%),[7],18%
same,Population Tubulin-Different-Phenotype (%),[7],41%
same,Total Cell Count,[7],131
same,Population Apoptotic (%),[8],27%
same,Population Fragmented Nuclei (%),[8],49%
same,Population Healthy Nuclei (%),[8],31%
same,Population Hoechst High Intensity Objects (%),[8],6%
same,Population Membrane Permeable-Phenotype (%),[8],10%
same,Population Mitochondria Different-Phenotype (%),[8],3%
same,Population Mitotic Cells (%),[8],72%
same,Population Normal (%),[8],93%
same,Population Pyknosed Nuclei (%),[8],19%
same,Population Tubulin-Different-Phenotype (%),[8],75%
same,Total Cell Count,[8],99
same,Population Apoptotic (%),[9],64%
same,Population Fragmented Nuclei (%),[9],25%
same,Population Healthy Nuclei (%),[9],63%
same,Population Hoechst High Intensity Objects (%),[9],2%
same,Population Membrane Permeable-Phenotype (%),[9],0%
same,Population Mitochondria Different-Phenotype (%),[9],4%
same,Population Mitotic Cells (%),[9],35%
same,Population Normal (%),[9],97%
same,Population Pyknosed Nuclei (%),[9],11%
same,Population Tubulin-Different-Phenotype (%),[9],30%
same,Total Cell Count,[9],152
same,Population Apoptotic (%),[10],42%
same,Population Fragmented Nuclei (%),[10],28%
same,Population Healthy Nuclei (%),[10],51%
same,Population Hoechst High Intensity Objects (%),[10],9%
same,Population Membrane Permeable-Phenotype (%),[10],2%
same,Population Mitochondria Different-Phenotype (%),[10],0%
same,Population Mitotic Cells (%),[10],57%
same,Population Normal (%),[10],90%
same,Population Pyknosed Nuclei (%),[10],20%
same,Population Tubulin-Different-Phenotype (%),[10],59%
same,Total Cell Count,[10],102
same,Population Apoptotic (%),[11],73%
same,Population Fragmented Nuclei (%),[11],29%
same,Population Healthy Nuclei (%),[11],58%
same,Population Hoechst High Intensity Objects (%),[11],8%
same,Population Membrane Permeable-Phenotype (%),[11],0%
same,Population Mitochondria Different-Phenotype (%),[11],20%
same,Population Mitotic Cells (%),[11],26%
same,Population Normal (%),[11],91%
same,Population Pyknosed Nuclei (%),[11],12%
same,Population Tubulin-Different-Phenotype (%),[11],57%
same,Total Cell Count,[11],131
same,Population Apoptotic (%),[12],75%
same,Population Fragmented Nuclei (%),[12],56%
same,Population Healthy Nuclei (%),[12],36%
same,Population Hoechst High Intensity Objects (%),[12],2%
same,Population Membrane Permeable-Phenotype (%),[12],2%
same,Population Mitochondria Different-Phenotype (%),[12],18%
same,Population Mitotic Cells (%),[12],25%
same,Population Normal (%),[12],97%
same,Population Pyknosed Nuclei (%),[12],7%
same,Population Tubulin-Different-Phenotype (%),[12],84%
same,Total Cell Count,[12],108
